# According to paper PMC4220649 (Blood Cancer Journal, 2014):
# “And” between values parts separate entries of the source, which are not always exact repeats. Equal values may be shown once. “Also recorded” adds a separate entry of the source.
# Columns and labels:
# 20S proteasome = 20S proteasome (Homo sapiens, UniProt P28074); assay: Whole blood 20S proteasome activity; assay type: in vivo; conditions: for Emax / Time to Emax: whole blood 20S; for Maximal 20S proteasome inhibition / Time of maximal 20S proteasome inhibition after administration: whole blood, MTD 2.34 mg/m^2
# Procedure, shortened: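 Whole blood was sampled after IV bolus dosing (0.125–3.11 mg/m2) on cycle 1 days 1 and 15. 20S proteasome activity was measured by fluorogenic assay.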
# [1] = weekly oral ixazomib, relapsed or refractory MM, after multiple dosing; cited from earlier work
# [2] = system: patients with relapsed or refractory MM; conditions: twice-weekly oral ixazomib; cited from earlier work
# [3] = system: relapsed/refractory lymphoma; assay: Disease response by International Working Group criteria for lymphoma; assay type: in vivo, human; conditions: for Duration of response: follicular lymphoma patient
# Procedure, shortened: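 CT and PET were done at screening, with repeat PET at end of cycles 2 and 4 if positive. Response was assessed at end of cycle 2, every 2 cycles to cycle 12, then every 4 cycles. Evaluable patients had measurable baseline disease and ⩾1 post-baseline assessment.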
# [4] = system: patients with relapsed or refractory light-chain amyloidosis; conditions: weekly oral ixazomib; cited from earlier work
# [5] = system: patients with relapsed or refractory MM; conditions: cited from earlier work
# [6] = Urine pharmacokinetics of ixazomib; assay type: in vivo, human
# [7] = Plasma pharmacokinetics of ixazomib after IV bolus; assay type: in vivo, human; conditions: for DN AUC0–168 h: dose normalized; for DN AUC0–168 h / C0 / half-life / AUC0–168 h: plasma
# [8] = day 1, IV 0.125 mg/m^2, n=1, individual value
# [9] = day 1, IV 0.25 mg/m^2, n=1, individual value
# [10] = day 1, IV 0.5 mg/m^2, n=1, individual value
# [11] = day 1, IV 1 mg/m^2, n=1, individual value
# [12] = day 15, IV 0.25 mg/m^2, n=1, individual value
# [13] = day 15, IV 0.5 mg/m^2, n=1, individual value
# [14] = day 15, IV 1 mg/m^2, n=1, individual value
# [15] = day 15, IV 3.11 mg/m^2, n=2, individual values
# [16] = day 15, IV 1.4 mg/m^2, n=4, geometric mean (%CV)
# [17] = day 1, IV 1.4 mg/m^2, n=4, geometric mean (%CV)
# [18] = day 1, IV 1.76 mg/m^2, n=6, geometric mean (%CV)
# [19] = day 1, IV 2.34 mg/m^2, n=7, geometric mean (%CV)
# [20] = day 1, IV 3.11 mg/m^2, n=5, geometric mean (%CV)
# [21] = day 15, IV 2.34 mg/m^2, n=7, geometric mean (%CV)
smiles,measurement,setting,value
CC(C)C[C@H](NC(=O)CNC(=O)c1cc(Cl)ccc1Cl)B(O)O [ixazomib],Dose dependence of maximal whole blood 20S proteasome inhibition,20S proteasome; 0.125–3.11 mg/m^2,dose-dependent increase
same,AUE0–168 h,"20S proteasome; area under 20S inhibition vs time curve, day 1, IV 1.4 mg/m^2, n=3, mean (±s.d.)",2000 (±1160) % inhibition/h
same,Emax,20S proteasome; [8],5.15 % inhibition
same,Time to Emax,20S proteasome; [8],0.25 h
same,Emax,20S proteasome; [9],18.5 % inhibition
same,Time to Emax,20S proteasome; [9],0.083 h
same,Emax,20S proteasome; [10],33.2 % inhibition
same,Time to Emax,20S proteasome; [10],0.1 h
same,Emax,20S proteasome; [11],50.5 % inhibition
same,Time to Emax,20S proteasome; [11],0.083 h
same,Emax,"20S proteasome; day 1, IV 1.4 mg/m^2, n=3, mean (±s.d.)",66.3 (±14.8) % inhibition
same,Time to Emax,"20S proteasome; day 1, IV 1.4 mg/m^2, n=3, median (range)",0.117 (0.1–0.133) h
same,Emax,"20S proteasome; day 1, IV 1.76 mg/m^2, n=7, mean (±s.d.)",72.2 (±8.1) % inhibition
same,Time to Emax,"20S proteasome; day 1, IV 1.76 mg/m^2, n=7, median (range)",0.083 (0.083–0.1) h
same,Emax,"20S proteasome; day 1, IV 2.34 mg/m^2, n=5, mean (±s.d.)",81.9 (±3.2) % inhibition
same,Time to Emax,"20S proteasome; day 1, IV 2.34 mg/m^2, n=5, median (range)",0.083 (0.083–0.25) h
same,Emax,"20S proteasome; day 1, IV 3.11 mg/m^2, n=4, mean (±s.d.)",80.2 (±3.6) % inhibition
same,Time to Emax,"20S proteasome; day 1, IV 3.11 mg/m^2, n=4, median (range)",0.109 (0.083–0.533) h
same,Emax,20S proteasome; [12],64.3 % inhibition
same,Time to Emax,20S proteasome; [12],0.1 h
same,Emax,20S proteasome; [13],19.2 % inhibition
same,Time to Emax,20S proteasome; [13],0.1 h
same,Emax,20S proteasome; [14],44.4 % inhibition
same,Time to Emax,20S proteasome; [14],0.083 h
same,Emax,"20S proteasome; day 15, IV 1.4 mg/m^2, n=3, mean (±s.d.)",69.8 (±10.6) % inhibition
same,Time to Emax,"20S proteasome; day 15, IV 1.4 mg/m^2, n=3, median (range)",0.083 (0.083–0.083) h
same,Emax,"20S proteasome; day 15, IV 1.76 mg/m^2, n=3, mean (±s.d.)",74.8 (±4.5) % inhibition
same,Time to Emax,"20S proteasome; day 15, IV 1.76 mg/m^2, n=3, median (range)",0.083 (0.033–0.083) h
same,Emax,"20S proteasome; day 15, IV 2.34 mg/m^2, n=4, mean (±s.d.)",79.6 (±4.9) % inhibition
same,Time to Emax,"20S proteasome; day 15, IV 2.34 mg/m^2, n=4, median (range)",0.167 (0.083–0.25) h
same,Emax,20S proteasome; [15],82.3 % inhibition and 85 % inhibition
same,Time to Emax,20S proteasome; [15],0.083 h and 0.117 h
same,Maximal 20S proteasome inhibition,20S proteasome; day 1,82%
same,Time of maximal 20S proteasome inhibition after administration,20S proteasome; day 1,5 min
same,Maximal 20S proteasome inhibition,20S proteasome; day 15,80%
same,Time of maximal 20S proteasome inhibition after administration,20S proteasome; day 15,10 min
same,Terminal half-life,[1],96 to 288 h
same,Rate of drug-related rash,[2],28%
same,Rate of drug-related skin and subcutaneous tissue disorders,[2],40%
same,Patients achieving responses (CR or PR),[3]; 26 evaluable patients,five
same,Duration of response,[3]; 1.4 mg/m^2,24.1 months
same,Duration of response,[3]; 2.34 mg/m^2,2 months
same,Responders among follicular lymphoma patients,[3]; one complete and three partial responses,4/11 and 4 of 11
same,Responders among peripheral T-cell lymphoma patients,[3]; partial response,1/4
same,Median duration of stable disease,"[3]; six patients, range 1.7–5.4",3.6 months
same,Rate of all-cause rash/maculopapular rash,[4],18%
same,"Any-grade drug-related PN, patients",[5]; weekly oral ixazomib in MM,20%
same,"Drug-related grade 3 PN, patients",[5]; weekly oral ixazomib in MM,2%
same,Rate of drug-related AEs in the Skin and subcutaneous tissue disorders System Organ Class,"[5]; weekly oral ixazomib, relapsed or refractory MM",22%
same,Fraction of ixazomib excreted unchanged in urine,"[6]; 25 patients, days 1 and 15, 0 to 4 h",< 1 % of the administered dose
same,CL renal,"[6]; human, urine, intravenous",< 8.5 mL/min
same,Dose proportionality of plasma exposure,[7]; 0.5–3.11 mg/m^2,increased dose proportionally; also recorded: dose-proportionality of ixazomib exposure
same,Accumulation of ixazomib between day 1 and day 15 doses,"[7]; AUC0–168 h, Figure 1d",approximately twofold
same,Accumulation ratio,[7]; [16],2.17 (7)
same,Accumulation ratio,"[7]; day 15, IV 2.34 mg/m^2, n=6, geometric mean (%CV)",2.27 (15)
same,Accumulation ratio,[7]; [15],2.02 and 2.21
same,DN AUC0–168 h,[7]; [17],221 (41) hr/ng/ml/mg
same,DN AUC0–168 h,[7]; [18],259 (49) hr/ng/ml/mg
same,DN AUC0–168 h,[7]; [19],257 (50) hr/ng/ml/mg
same,DN AUC0–168 h,[7]; [20],278 (46) hr/ng/ml/mg
same,DN AUC0–168 h,[7]; [13],151 h/ng/mL/mg
same,DN AUC0–168 h,[7]; [14],385 h/ng/mL/mg
same,DN AUC0–168 h,[7]; [16],481 (34) hr/ng/ml/mg
same,DN AUC0–168 h,[7]; [21],500 (55) hr/ng/ml/mg
same,C0,"[7]; human, iv, 0.25 mg/m2, C0, plasma, day 1, IV 0.25 mg/m^2, n=1, individual value",59.4 ng/mL
same,C0,"[7]; human, iv, 1 mg/m2, C0, plasma, day 15, IV 1 mg/m^2, n=1, individual value",383 ng/mL
same,C0,"[7]; human, iv, 1.4 mg/m2, C0, plasma, day 1, IV 1.4 mg/m^2, n=4, geometric mean (%CV)",714 ng/mL
same,C0,"[7]; human, iv, 1.4 mg/m2, C0, plasma, day 15, IV 1.4 mg/m^2, n=4, geometric mean (%CV)",497 ng/mL
same,half-life,"[7]; human, iv, 1.4 mg/m2, t½, terminal disposition phase half-life, day 15, IV 1.4 mg/m^2, n=4, geometric mean (%CV)",209 h
same,C0,"[7]; human, iv, 1.76 mg/m2, C0, plasma, day 1, IV 1.76 mg/m^2, n=7, geometric mean (%CV)",542 ng/mL
same,C0,"[7]; human, iv, 1.76 mg/m2, C0, plasma, day 15, IV 1.76 mg/m^2, n=3, geometric mean (%CV)",499 ng/mL
same,half-life,"[7]; human, iv, 1.76 mg/m2, t½, terminal disposition phase half-life, day 15, IV 1.76 mg/m^2, n=3, geometric mean (%CV)",146 h
same,C0,"[7]; human, iv, 2.34 mg/m2, C0, plasma, day 15, IV 2.34 mg/m^2, n=7, geometric mean (%CV)",803 ng/mL
same,half-life,"[7]; human, iv, 2.34 mg/m2, t½, terminal disposition phase half-life, day 15, IV 2.34 mg/m^2, n=7, geometric mean (%CV)",108 h
same,C0,"[7]; human, iv, 3.11 mg/m2, C0, plasma, day 1, IV 3.11 mg/m^2, n=5, geometric mean (%CV)",961 ng/mL
same,C0,"[7]; human, iv, 3.11 mg/m2, C0, plasma, day 15, IV 3.11 mg/m^2, n=2, individual values",1110 ng/mL
same,half-life,"[7]; human, iv, 3.11 mg/m2, t½, terminal disposition phase half-life, day 15, IV 3.11 mg/m^2, n=2, individual values",97.9 h
same,half-life,"[7]; human, iv, Terminal half-life, after multiple dosing, weekly IV",96 to 288 h
same,Rapid initial disposition phase over by,[7]; multi-phasic disposition after IV administration,≤ 4 h
same,AUC0–168 h,[7]; [17],637 (30) hr/ng/ml
same,AUC0–168 h,[7]; [18],821 (48) hr/ng/ml
same,AUC0–168 h,[7]; [19],1060 (37) hr/ng/ml
same,AUC0–168 h,[7]; [20],1680 (39) hr/ng/ml
same,AUC0–168 h,[7]; [13],175 h/ng/mL
same,AUC0–168 h,[7]; [14],732 h/ng/mL
same,AUC0–168 h,[7]; [16],1390 (24) hr/ng/ ml
same,AUC0–168 h,[7]; [21],2110 (41) hr/ng/ ml
same,AUC0–168 h,[7]; [15],2090 h/ng/mL and 3080 h/ng/mL
same,C0,[7]; [15],1280 ng/mL
